Experimental data from ChEMBL document CHEMBL4033780, “Lipidated Brartemicin Analogues Are Potent Th1-Stimulating Vaccine Adjuvants” (J Med Chem, 2018).
Calls of active or inactive are those of the source. The rule behind the calls is not given here.

Tests used:
[1] = Toxicity in Atlantic horseshoe crab blood limulus amebocyte lysate by chromogenic endotoxin test; settings: limulus polyphemus
Method in brief: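 Endotoxin was measured by chromogenic Limulus amebocyte lysate assay at a sensitivity of ≤0.1 EU/mL.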

[2] = system: BMDM; assay: Immunostimulatory activity in mincle-/- C57BL/6 mouse GM-CSF derived BMDM assessed as increase in TNF release at […] after 24 hrs by sandwich ELISA method; type: functional, cell-based
Method in brief: (§1)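 Wild-type or Mincle−/− C57BL/6 bone marrow was cultured 8 days with GM-CSF 50 ng/mL in complete RPMI. Macrophages were detached with Acutase and seeded on ligand-coated plates (0.1 or 1 nmol/well); LPS 100 ng/mL was used as comparator. Supernatant was taken at 24 h and TNF, IL-6, IL-1β and MIP-2 measured by sandwich ELISA. Representative of three experiments in triplicate (±SD).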

[3] = biological target: T1, C-type lectin domain family 4 member E (Mus musculus) (UniProt Q9R0Q8); assay: Agonist activity at mincle in wild type C57BL/6 mouse GM-CSF derived BMDM assessed as increase in MIP2 release at 0.1 to 1 nmol after 24 hrs by sandwich ELISA; method in brief: as §1
T1 sequence (whole entry): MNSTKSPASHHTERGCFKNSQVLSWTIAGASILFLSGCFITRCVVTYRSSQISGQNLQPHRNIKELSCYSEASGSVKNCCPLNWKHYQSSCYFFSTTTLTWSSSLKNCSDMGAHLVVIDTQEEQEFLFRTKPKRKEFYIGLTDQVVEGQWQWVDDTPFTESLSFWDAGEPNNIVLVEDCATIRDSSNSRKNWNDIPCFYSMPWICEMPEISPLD

[4] = biological target: T2, C-type lectin domain family 4 member E (Homo sapiens) (UniProt Q9ULY5); assay: Binding affinity to recombinant human mincle extracellular domain fused with human IgG Fc expressed in HEK293T cells at 0.1 nmol by ELISA; type: cell-based; settings: HEK-293T
T2 sequence (whole entry): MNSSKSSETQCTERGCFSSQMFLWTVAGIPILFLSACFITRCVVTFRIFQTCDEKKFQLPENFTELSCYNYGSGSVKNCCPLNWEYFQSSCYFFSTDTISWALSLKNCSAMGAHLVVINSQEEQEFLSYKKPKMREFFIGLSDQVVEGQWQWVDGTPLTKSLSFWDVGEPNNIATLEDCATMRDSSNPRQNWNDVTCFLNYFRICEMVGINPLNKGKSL

[5] = biological target: T1, C-type lectin domain family 4 member E (Mus musculus); assay: Agonist activity at mouse mincle coupled with FcRgamma expressed in 2B4-NFAT-GFP reporter cells up to 1 nmol after 18 hrs by flow cytometric analysis; type: cell-based
Method in brief: (§2)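 2B4 NFAT-GFP reporter cells expressing mouse or human Mincle plus FcRγ were placed on plates coated with ligand at 0.01, 0.1 or 1 nmol/well; cells expressing FcRγ only served as negative control. Ligand was coated from isopropanol, 0.05 mM, and solvent evaporated. After 18 h, cells were harvested, stained with propidium iodide and GFP read by flow cytometry. Mean of three experiments in duplicate (±SEM).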

[6] = biological target: T1, C-type lectin domain family 4 member E (Mus musculus); assay: Agonist activity at mincle in wild type C57BL/6 mouse GM-CSF derived BMDM assessed as increase in IL-1beta release at 0.1 to 1 nmol after 24 hrs by sandwich ELISA; method in brief: as §1
[7] = system: BMDM; assay: Immunostimulatory activity in mincle-/- C57BL/6 mouse GM-CSF derived BMDM assessed as increase in IL-1beta release at […] after 24 hrs by sandwich ELISA method; type: functional, cell-based; method in brief: as §1
[8] = system: BMDM; assay: Immunostimulatory activity in mincle-/- C57BL/6 mouse GM-CSF derived BMDM assessed as increase in MIP2 release at […] after 24 hrs by sandwich ELISA method; type: functional, cell-based; method in brief: as §1
[9] = system: BMDM; assay: Immunostimulatory activity in mincle-/- C57BL/6 mouse GM-CSF derived BMDM assessed as increase in IL-6 release at […] after 24 hrs by sandwich ELISA method; type: functional, cell-based; method in brief: as §1
[10] = biological target: T1, C-type lectin domain family 4 member E (Mus musculus); assay: Agonist activity at mincle in wild type C57BL/6 mouse GM-CSF derived BMDM assessed as increase in IL-6 release at 0.1 to 1 nmol after 24 hrs by sandwich ELISA; method in brief: as §1
[11] = biological target: T1, C-type lectin domain family 4 member E (Mus musculus); assay: Agonist activity at mincle in wild type C57BL/6 mouse GM-CSF derived BMDM assessed as increase in TNF release at 0.1 to 1 nmol after 24 hrs by sandwich ELISA; method in brief: as §1
[12] = biological target: T1, C-type lectin domain family 4 member E (Mus musculus); assay: Binding affinity to recombinant mouse mincle extracellular domain fused with human IgG Fc expressed in HEK293T cells at 0.1 nmol by ELISA; type: cell-based; settings: HEK-293T
[13] = biological target: T2, C-type lectin domain family 4 member E (Homo sapiens); assay: Agonist activity at human mincle coupled with FcRgamma expressed in 2B4-NFAT-GFP reporter cells after 18 hrs by flow cytometric analysis; type: cell-based; method in brief: as §2
[14] = biological target: T1, C-type lectin domain family 4 member E (Mus musculus); assay: Agonist activity at mouse mincle coupled with FcRgamma expressed in 2B4-NFAT-GFP reporter cells after 18 hrs by flow cytometric analysis; type: cell-based; method in brief: as §2
[15] = biological target: T2, C-type lectin domain family 4 member E (Homo sapiens); assay: Agonist activity at human mincle coupled with FcRgamma expressed in 2B4-NFAT-GFP reporter cells at higher concentration after 18 hrs by flow cytometric analysis; type: cell-based; method in brief: as §2

Activity [3] | Activity [4] | Activity [6] | Activity [10] | Activity [11] | Activity [12] | SMILES | Activity [1] | Activity [2] | Activity [7] | Activity [8] | Activity [9] | other results
– | – | – | – | – | – | CCCCCCCOc1ccc(C(=O)OC[C@H]2O[C@H](O[C@H]3O[C@H](COC(=O)c4ccc(OCCCCCCC)cc4OCc4ccccc4)[C@@H](OCc4ccccc4)[C@H](OCc4ccccc4)[C@H]3OCc3ccccc3)[C@H](OCc3ccccc3)[C@@H](OCc3ccccc3)[C@@H]2OCc2ccccc2)c(OCc2ccccc2)c1 | <= 0.1 EU/ml | – | – | – | – | –
– | – | – | – | – | – | COc1ccc(C(=O)OC[C@H]2O[C@H](O[C@H]3O[C@H](COC(=O)c4ccc(OC)cc4OCc4ccccc4)[C@@H](OCc4ccccc4)[C@H](OCc4ccccc4)[C@H]3OCc3ccccc3)[C@H](OCc3ccccc3)[C@@H](OCc3ccccc3)[C@@H]2OCc2ccccc2)c(OCc2ccccc2)c1 | <= 0.1 EU/ml | – | – | – | – | –
inactive | inactive | inactive | inactive | inactive | inactive | O=C(OC[C@H]1O[C@H](O[C@H]2O[C@H](COC(=O)c3ccc(O)cc3O)[C@@H](O)[C@H](O)[C@H]2O)[C@H](O)[C@@H](O)[C@@H]1O)c1ccc(O)cc1O | <= 0.1 EU/ml | inactive | inactive | inactive | inactive | Activity [5]: inactive
– | – | – | – | – | – | Cc1cc(OCc2ccccc2)cc(OCc2ccccc2)c1C(=O)OC[C@H]1O[C@H](O[C@H]2O[C@H](COC(=O)c3c(C)cc(OCc4ccccc4)cc3OCc3ccccc3)[C@@H](OCc3ccccc3)[C@H](OCc3ccccc3)[C@H]2OCc2ccccc2)[C@H](OCc2ccccc2)[C@@H](OCc2ccccc2)[C@@H]1OCc1ccccc1 | <= 0.1 EU/ml | – | – | – | – | –
Active | Active | Active | Active | Active | Active | CCCCCCCCCCCCCCCCCCOc1cc(C)c(C(=O)OC[C@H]2O[C@H](O[C@H]3O[C@H](COC(=O)c4c(C)cc(OCCCCCCCCCCCCCCCCCC)cc4O)[C@@H](O)[C@H](O)[C@H]3O)[C@H](O)[C@@H](O)[C@@H]2O)c(O)c1 | <= 0.1 EU/ml | inactive | inactive | inactive | inactive | Activity [13]: Dose-dependent effect; Activity [14]: Dose-dependent effect
– | – | – | – | – | – | CCCCOc1ccc(C(=O)OC[C@H]2O[C@H](O[C@H]3O[C@H](COC(=O)c4ccc(OCCCC)cc4OCc4ccccc4)[C@@H](OCc4ccccc4)[C@H](OCc4ccccc4)[C@H]3OCc3ccccc3)[C@H](OCc3ccccc3)[C@@H](OCc3ccccc3)[C@@H]2OCc2ccccc2)c(OCc2ccccc2)c1 | <= 0.1 EU/ml | – | – | – | – | –
– | – | – | – | – | – | CCCCCCCOc1ccc(C(=O)OC[C@H]2O[C@H](O[C@H]3O[C@H](COC(=O)c4ccc(OCCCCCCC)cc4)[C@@H](OCc4ccccc4)[C@H](OCc4ccccc4)[C@H]3OCc3ccccc3)[C@H](OCc3ccccc3)[C@@H](OCc3ccccc3)[C@@H]2OCc2ccccc2)cc1 | <= 0.1 EU/ml | – | – | – | – | –
Active | Active | Active | Active | Active | Active | CCCCCCCCCCCCCCCCCCOc1ccc(C(=O)OC[C@H]2O[C@H](O[C@H]3O[C@H](COC(=O)c4ccc(OCCCCCCCCCCCCCCCCCC)cc4)[C@@H](O)[C@H](O)[C@H]3O)[C@H](O)[C@@H](O)[C@@H]2O)cc1 | <= 0.1 EU/ml | inactive | inactive | inactive | inactive | Activity [13]: Dose-dependent effect; Activity [14]: Dose-dependent effect
– | – | – | – | – | – | CCCCCCCCCCCCCCCCCCOc1ccc(C(=O)OC[C@H]2O[C@H](O[C@H]3O[C@H](COC(=O)c4ccc(OCCCCCCCCCCCCCCCCCC)cc4OCc4ccccc4)[C@@H](OCc4ccccc4)[C@H](OCc4ccccc4)[C@H]3OCc3ccccc3)[C@H](OCc3ccccc3)[C@@H](OCc3ccccc3)[C@@H]2OCc2ccccc2)c(OCc2ccccc2)c1 | <= 0.1 EU/ml | – | – | – | – | –
– | – | – | – | – | – | O=C(OC[C@H]1O[C@H](O[C@H]2O[C@H](COC(=O)c3ccc(OCc4ccccc4)cc3OCc3ccccc3)[C@@H](OCc3ccccc3)[C@H](OCc3ccccc3)[C@H]2OCc2ccccc2)[C@H](OCc2ccccc2)[C@@H](OCc2ccccc2)[C@@H]1OCc1ccccc1)c1ccc(OCc2ccccc2)cc1OCc1ccccc1 | <= 0.1 EU/ml | – | – | – | – | –
– | – | – | – | – | – | CCCCCCCCCCCCCCCCCCOc1ccc(C(=O)OC[C@H]2O[C@H](O[C@H]3O[C@H](COC(=O)c4ccc(OCCCCCCCCCCCCCCCCCC)cc4)[C@@H](OCc4ccccc4)[C@H](OCc4ccccc4)[C@H]3OCc3ccccc3)[C@H](OCc3ccccc3)[C@@H](OCc3ccccc3)[C@@H]2OCc2ccccc2)cc1 | <= 0.1 EU/ml | – | – | – | – | –
inactive | inactive | inactive | inactive | inactive | inactive | COc1ccc(C(=O)OC[C@H]2O[C@H](O[C@H]3O[C@H](COC(=O)c4ccc(OC)cc4O)[C@@H](O)[C@H](O)[C@H]3O)[C@H](O)[C@@H](O)[C@@H]2O)c(O)c1 | <= 0.1 EU/ml | inactive | inactive | inactive | inactive | Activity [15]: Active
inactive | inactive | inactive | inactive | inactive | inactive | Cc1cc(O)cc(O)c1C(=O)OC[C@H]1O[C@H](O[C@H]2O[C@H](COC(=O)c3c(C)cc(O)cc3O)[C@@H](O)[C@H](O)[C@H]2O)[C@H](O)[C@@H](O)[C@@H]1O [BRARTEMICIN] | <= 0.1 EU/ml | inactive | inactive | inactive | inactive | Activity [5]: inactive
– | – | – | – | – | – | CCCCCCCCCCCCCCCCCCOc1cc(C)c(C(=O)OC[C@H]2O[C@H](O[C@H]3O[C@H](COC(=O)c4c(C)cc(OCCCCCCCCCCCCCCCCCC)cc4OCc4ccccc4)[C@@H](OCc4ccccc4)[C@H](OCc4ccccc4)[C@H]3OCc3ccccc3)[C@H](OCc3ccccc3)[C@@H](OCc3ccccc3)[C@@H]2OCc2ccccc2)c(OCc2ccccc2)c1 | <= 0.1 EU/ml | – | – | – | – | –
